Results of several laboratories.
Each line is one published result; the experiments were not run side by side.
Target: RAF proto-oncogene serine/threonine-protein kinase (RAF1, Homo sapiens, UniProt P04049)

Structure (SMILES) | test | setting | quantity | value
COc1ccc2[nH]c3c4[nH]c5ccc(OC)cc5c4c4c(c3c2c1)C(=O)NC4=O | binding, competition with immobilised ligand | 1 µM | remaining binding | 100%
Cc1cc(O)c(-c2ccc([C@@H](C)CN(C)C)cc2)c2c1[nH]c(=O)c1sccc12 | enzyme activity, inhibitor | 0.1 µM | inhibition | 7.07%
CCCCC(=O)Nc1ccc(-c2ccc3ncn(CCC)c(=O)c3c2)cn1 | binding, competition with immobilised ligand | 0.5 µM | remaining binding | 80%
Cc1ccc(NC(=O)c2ccnc(C(F)(F)F)c2)cc1-c1cc(OCCO)nc(N2CCOCC2)c1 | binding, competition with immobilised ligand | 1 µM | remaining binding | 1.2%
C=CC(=O)N1CCC([C@@H]2CCNc3c(C(N)=O)c(-c4ccc(Oc5ccccc5)cc4)nn32)CC1 | enzyme activity, inhibitor | 1 µM | inhibition | 0%
C#Cc1cnc(Nc2ccnc(CO)c2)nc1Nc1ccccc1S(C)(=O)=NC#N (stereo not shown) | cell-free assay | 1 µM | remaining signal | 85%
COc1ccc2oc(-c3ccc4nc(N)oc4c3)c/c(=N\c3ccccc3NC(=O)CCN)c2c1 | binding | 1 µM | remaining binding | 104%
CO[C@@H]1[C@H](N(C)C(=O)c2ccccc2)C[C@H]2O[C@]1(C)n1c3ccccc3c3c4c(c5c6ccccc6n2c5c31)C(=O)NC4 | enzyme activity, inhibitor | 1 µM | inhibition | 0%
N#Cc1ccc(NC(=O)Nc2ccccc2)cc1 | cell-free assay, competition with immobilised ligand | 25 µM | remaining binding | 98%
C#Cc1cc(-c2cc(Nc3nc(N[C@@H](C)c4ccc(F)cn4)ncc3Cl)n[nH]2)ccc1C=O | enzyme activity, inhibitor | 0.2 µM | inhibition | 13.8%
